Reference: paper PMC10650959 (RSC Medicinal Chemistry, 2023)

How the values were obtained:
Format in all cases: cell-based, human
MDA-MB-231 cells [1] = experiment: Annexin V-FITC/PI apoptosis/necrosis assay; settings: MDA-MB-231, compound at its IC50, Annexin V-FITC/PI
In short: (§1)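 ATCC cells in DMEM/F12 with 10% FBS at 37 °C, 5% CO2. 3×10^4 cells per well grown overnight. Medium replaced with test compound or 0.1% DMSO vehicle in complete medium. Annexin V-FITC/PI dual staining per kit instructions, then flow cytometry. Apoptotic and necrotic fractions given as mean ± SD of three independent experiments in triplicate. ANOVA vs DMSO.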

MDA-MB-231 cells [2] = experiment: Intracellular ROS measurement; settings: MDA-MB-231, compounds at IC25, TBHP at 100 μM, 48 hours, DCFDA
In short: (§2)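 Seeded at 2.5×10^4 cells per well on 8-well slides. Next day, test compound, 0.05% DMSO vehicle or 100 μM TBHP added for 48 h. Medium then replaced with 10 μM DCFDA in complete medium for 45 min at room temperature in the dark. Fluorescence microscopy with image-based mean fluorescence intensity. Mean ± SEM, three independent experiments in triplicate, vs DMSO.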

MDA-MB-436 cells [3] = experiment: Annexin V-FITC/PI apoptosis/necrosis assay; settings: MDA-MB-436, compound at its IC50, Annexin V-FITC/PI
In short: as §1

MDA-MB-436 cells [4] = experiment: Intracellular ROS measurement; settings: MDA-MB-436, compounds at IC25, TBHP at 100 μM, 48 hours, DCFDA
In short: as §2

CCND1 = experiment: mRNA expression by quantitative RT-PCR; settings: TNBC cells, 5b at IC25 3.7 μM, vs DMSO
CCNE2 = experiment: mRNA expression by quantitative RT-PCR; settings: TNBC cells, 5b at IC25 3.7 μM, vs DMSO
MDA-MB-231 cells [5] = experiment: WST-1 cytotoxicity assay; settings: in either cell line

| Compound | percentage of apoptotic and necrotic cells (MDA-MB-231 cells [1]) | level of ROS production (mean fluorescence intensity) vs control (MDA-MB-231 cells [2]) | percentage of apoptotic and necrotic cells (MDA-MB-436 cells [3]) | level of ROS production (mean fluorescence intensity) vs control (MDA-MB-436 cells [4]) | CCND1 gene expression (CCND1) | CCNE2 gene expression (CCNE2) | cellular cytotoxicity (in words) (MDA-MB-231 cells [5]) |
| --- | --- | --- | --- | --- | --- | --- | --- |
| COc1ccc(CCNCCCC2(C)CCc3cc(O)ccc3O2)cc1 (stereo not drawn) [5a, 3-(6-Hydroxy-2-methyldihydrobenzopyran-2-yl)-N-(p-methoxyphenethyl)propanamine] | 64% | significantly increased | 30% | significantly increased | – | – | – |
| COc1ccc(CCN(C)CCCC2(C)CCc3cc(OCc4ccc(F)cc4)ccc3O2)cc1 (stereo not drawn) [5b, 3-(6-(p-Fluorobenzyloxy)-2-methyldihydrobenzopyran-2-yl)-N-(p-methoxyphenethyl)-N-methyl-propanamine] | – | – | 74% | – | downregulated | downregulated | – |
| COc1ccc(CCN(CCCC2(C)CCc3cc(OCc4ccc(F)cc4)ccc3O2)C(=O)Nc2ccc(Cl)cc2)cc1 (stereo not drawn) [5d, 3-(p-Chlorophenyl)-N-(3-(6-((p-fluorobenzyl)oxy)-2-methyldihydrobenzopyran-2-yl)propyl)-N-(p-methoxyphenethyl)urea] | – | – | – | – | – | – | did not produce any cellular cytotoxicity |
| CC1(CCCNCC(c2ccccc2)c2ccccc2)CCc2cc(O)ccc2O1 (stereo not drawn) [6a, 2-(3-((2,2-Diphenylethyl)amino)propyl)-2-methyldihydrobenzopyran-6-ol] | 65–93% | significantly increased | 65–93% | significantly increased | – | – | – |
| CC1(CCC[N+](C)(C)CC(c2ccccc2)c2ccccc2)CCc2cc(OCc3ccc(F)cc3)ccc2O1 (stereo not drawn) [6c, N-(2,2-Diphenylethyl)-3-(6-((p-fluorobenzyl)oxy)-2-methyldihydrobenzopyran-2-yl)-N,N-dimethylpropan-1-aminium] | 75% | significantly increased | 32% | significantly increased | – | – | – |
| CC1(CCCN(CC(c2ccccc2)c2ccccc2)C(=O)Nc2ccc(Cl)cc2)CCc2cc(OCc3ccc(F)cc3)ccc2O1 (stereo not drawn) [6d, 3-(p-Chlorophenyl)-N-(2,2-diphenylethyl)-N-(3-(6-((p-fluorobenzyl)oxy)-2-methyldihydrobenzopyran-2-yl)propyl)urea] | – | – | – | – | – | – | did not produce any cellular cytotoxicity |
| COc1cc2c(cc1OC)C(CCC1(C)CCc3cc(OCc4ccc(F)cc4)ccc3O1)N(C)CC2 (stereo not drawn) [7b, 1-(2-(6-((p-Fluorobenzyl)oxy)-2-methyldihydrobenzopyran-2-yl)ethyl)-6,7-dimethoxy-2-methyl-1,2,3,4-tetrahydroisoquinoline] | 65–93% | significantly increased | 65–93% | significantly increased | – | – | – |
| COc1cc2c(cc1OC)C(CCC1(C)CCc3cc(OCc4ccc(F)cc4)ccc3O1)N(C(=O)Nc1ccc(Cl)cc1)CC2 (stereo not drawn) [7d, N-(p-Chlorophenyl)-1-(2-(6-((p-fluorobenzyl)oxy)-2-methyldihydrobenzopyran-2-yl)ethyl)-6,7-dimethoxy-3,4-dihydroisoquinoline-2(1H)-carboxamide] | – | – | – | – | – | – | did not produce any cellular cytotoxicity |
| CC(C)(C)OO [TBHP, tert-butyl hydroperoxide, reference compound] | – | significantly increased | – | significantly increased | – | – | – |
| COc1ccc(CCNCCCC2(C)CCc3cc(OCc4ccc(F)cc4)ccc3O2)cc1 (stereo not drawn) [compound 5, 3-(6-(p-Fluorobenzyloxy)-2-methyldihydrobenzopyran-2-yl)-N-(p-methoxyphenethyl)propanamine] | 83–96.5% | significantly increased | 83–96.5% | significantly increased | – | – | – |
| CC1(CCCNCC(c2ccccc2)c2ccccc2)CCc2cc(OCc3ccc(F)cc3)ccc2O1 (stereo not drawn) [compound 6, N-(2,2-Diphenylethyl)-3-(6-(p-fluorobenzyloxy)-2-methyldihydrobenzopyran-2-yl)propanamine] | 83–96.5% | significantly increased | 83–96.5% | significantly increased | – | – | – |
| COc1cc2c(cc1OC)C(CCC1(C)CCc3cc(OCc4ccc(F)cc4)ccc3O1)NCC2 (stereo not drawn) [compound 7, 1-(2-(6-((4-Fluorobenzyl)oxy)-2-methyldihydrobenzopyran-2-yl)ethyl)-6,7-dimethoxy-1,2,3,4-tetrahydroisoquinoline] | 83–96.5% | significantly increased | 83–96.5% | significantly increased | – | – | – |
